Assay results: ChEMBL document CHEMBL1138388, “Chemically programmed antibodies: endothelin receptor targeting CovX-Bodies” (Bioorg Med Chem Lett, 2007)
Activity calls are given as the source filed them. The rule behind the calls is not given here.

Legend:
[1] = biological target: T1, Endothelin-1 receptor (Homo sapiens, UniProt P25101); experiment: Displacement of [125I]ET1 from human ETA receptor expressed in CHO cells; type: cell-based
T1 sequence (P25101 whole entry): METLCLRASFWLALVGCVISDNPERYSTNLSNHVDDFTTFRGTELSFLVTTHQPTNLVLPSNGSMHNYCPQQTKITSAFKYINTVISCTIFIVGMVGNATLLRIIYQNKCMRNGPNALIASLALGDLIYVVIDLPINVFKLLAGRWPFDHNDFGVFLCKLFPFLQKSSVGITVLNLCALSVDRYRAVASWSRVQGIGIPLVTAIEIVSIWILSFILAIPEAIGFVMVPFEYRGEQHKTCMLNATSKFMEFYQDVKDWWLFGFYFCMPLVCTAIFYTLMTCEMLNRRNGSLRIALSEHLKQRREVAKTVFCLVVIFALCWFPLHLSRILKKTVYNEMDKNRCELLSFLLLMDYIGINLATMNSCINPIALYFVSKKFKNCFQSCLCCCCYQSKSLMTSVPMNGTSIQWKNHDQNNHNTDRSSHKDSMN
In short: (§1)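 Competitive binding against 125I-labeled ET-1 on CHO cells stably expressing human ETA or ETB receptor. Six concentrations, 1 µM to 10 pM, at least three measurements each. IC50 taken from the means.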

[2] = organism: Homo sapiens; experiment: Selectivity for human ETA receptor over human ETB receptor
[3] = biological target: T2, Endothelin receptor type B (Homo sapiens, UniProt P24530); experiment: Displacement of [125I]ET1 from human ETB receptor expressed in CHO cells; type: cell-based; in short: as §1
T2 sequence (P24530 whole entry): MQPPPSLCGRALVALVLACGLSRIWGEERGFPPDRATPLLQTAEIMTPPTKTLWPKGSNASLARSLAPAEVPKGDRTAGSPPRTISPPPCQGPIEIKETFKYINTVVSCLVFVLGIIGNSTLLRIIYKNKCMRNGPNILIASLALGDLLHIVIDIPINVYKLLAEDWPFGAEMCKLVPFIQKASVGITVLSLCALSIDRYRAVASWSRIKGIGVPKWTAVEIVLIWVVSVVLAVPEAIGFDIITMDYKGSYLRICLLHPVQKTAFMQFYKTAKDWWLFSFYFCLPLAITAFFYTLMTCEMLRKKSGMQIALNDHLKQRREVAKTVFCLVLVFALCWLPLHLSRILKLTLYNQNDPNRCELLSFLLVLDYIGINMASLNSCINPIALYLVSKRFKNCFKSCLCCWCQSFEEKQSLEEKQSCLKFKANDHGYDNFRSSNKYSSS

[4] = tested on: PC-3; experiment: Inhibition of tumor growth in PC3 cells xenografted mouse at 0.25 mg/kg administered once weekly for 31 days; type: functional, organism-based; parameters: dose 0.25 mg/kg; settings: Homo sapiens
In short: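 PC-3 prostate cancer xenograft. Dosing at 0.25 mg/kg once weekly. Tumor volume tracked to day 31 against vehicle control. Significance by one-way ANOVA with Dunnett's multiple comparison test to vehicle.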

[5] = tested on: PC-3; experiment: Inhibition of tumor growth in human PC3 cells xenografted mouse at 2 mg/kg after 31 days; type: functional; settings: PC-3, 744 h
In short: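 PC-3 prostate cancer xenograft. Dosing at 2 mg/kg […]. Tumor volume growth inhibition read at day 31 against vehicle control. Significance by one-way ANOVA with Dunnett's test to vehicle.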

Row | Compound | IC50 [1] [nM] | Ratio IC50 [2] | IC50 [3] [nM] | Activity [4] | inhibition in vivo at 2 mg/kg [5] [%]
1 | CC(=O)CC(=O)CCc1ccc(NC(=O)CCOCCOCCOCCOCCOCCOCCOCCC(=O)N(C)Cc2cc(-c3ncco3)ccc2-c2ccccc2S(=O)(=O)Nc2ccno2)cc1 | 8 | 564 | 4690 | – | –
2 | CC(=O)CC(=O)CCc1ccc(NC(=O)CCOCCOCCOCCOCCOc2ccc(CCC(=O)N(C)Cc3cc(-c4ncco4)ccc3-c3ccccc3S(=O)(=O)Nc3ccno3)cc2)cc1 | 21.6 | 228 | 4920 | – | –
3 | CC(=O)CC(=O)CCc1ccc(NC(=O)CCOCCOCCOCCOCC(=O)N(C)Cc2cc(-c3ncco3)ccc2-c2ccccc2S(=O)(=O)Nc2ccno2)cc1 | 1.6 | 1120 | 1110 | inactive | –
4 | CC(=O)CC(=O)CCc1ccc(NC(=O)CCOCCOCCOCCOCCOCCOCCOCCOCCOCCOCCOCCNC(=O)CCCC(=O)N(C)Cc2cc(-c3ncco3)ccc2-c2ccccc2S(=O)(=O)Nc2ccno2)cc1 | 7.7 | 564 | 4510 | – | –
5 | CN(Cc1cc(-c2ncco2)ccc1-c1ccccc1S(=O)(=O)Nc1ccno1)C(=O)CC(C)(C)C | 1 | 8980 | 6000 | – | 50
6 | CC(=O)CC(=O)CCc1ccc(NC(=O)CCOCCOCCOCCOc2ccc(-c3ccccc3S(=O)(=O)Nc3ccno3)c(CN(C)C(=O)CC(C)(C)C)c2)cc1 | 44.9 | – | > 10000 | – | –
7 | CC(=O)CC(=O)CCc1ccc(NC(=O)CCOCCOCCOCCOCCOc2ccc(CC(=O)N(C)Cc3cc(-c4ncco4)ccc3-c3ccccc3S(=O)(=O)Nc3ccno3)cc2)cc1 | 4.6 | 420 | 1910 | – | –
